This note sets out measurements from ChEMBL document CHEMBL5380845, “Going beyond Binary: Rapid Identification of Protein-Protein Interaction Modulators Using a Multifragment Kinetic Target-Guided Synthesis Approach” (J Med Chem, 2023).

Bounds are passed on as bounds.

A short description of the assay: Inhibition of GST-tagged mouse Mcl-1 (152 to 309 residues)/FITC-labelled Bim (unknown origin) protein protein interaction at 100 uM by fluorescence polarization method relative to control. An outline of the steps:
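Single-point fluorescence polarization competition at 100 μM. GST-tagged mouse Mcl-1(152–309) (20 nM stock in PBS, 0.005% Tween 20) was mixed with the compound in PBS containing 25% DMSO and 0.005% Tween 20. FITC-Bim-BH3 (10 nM stock in PBS, 5% DMSO) was then added and shaken 3 min at room temperature. Polarization (mP) was read at ex 480/em 535 nm, and percent inhibition is relative to control.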
Background: In fluorescence polarisation assays a small probe gives low polarisation when free and higher when bound to something large.

What is called inhibition is the change of the read-out against control, counted positive when it falls. `O=C(S)c1cccc2ccccc12` gave an inhibition of less than 5%.

For `OC(=S)c1ccccc1`, the inhibition is less than 5%. In the case of `O=C(S)c1ccc(OC(F)(F)F)cc1` it was less than 5%; in that of `Cc1nc(-c2ccccc2)sc1C(=O)S`, less than 5%; in that of `[N-]=[N+]=NS(=O)(=O)c1ccc2ccc(S(=O)(=O)NCCSc3ccccc3)cc2c1`, 14%. As for `O=C(S)c1cccc([N+](=O)[O-])c1`, the inhibition is less than 5%.

Turning to `CC1(C)CCN(c2ccc(C(=O)S)cc2)CC1`, the inhibition was less than 5%. The figure for `O=C(S)c1ccco1` is less than 5%. In the case of `COc1cc(OC)cc(C(=O)S)c1` it was less than 5%; in that of `COc1cc2c(cc1OC)C(O)N(CC(=O)O)CC2` (configuration not stated), less than 5%.

Regarding `[N-]=[N+]=NS(=O)(=O)c1ccc(CN2Cc3c(Cl)cccc3C(Sc3ccccc3)C2)cc1` (configuration not stated), the inhibition turned out to be 25%. The figure for `O=C(S)c1ccno1` is less than 5%.
